An excerpt weighted towards active compounds, which were near 1.5% of everything screened.
PKA-R2B act = activators of PKA-R2B holoenzyme, primary screen, biochemical, fluorescence polarization, Cy5-IP20, human | AID 504700, 2011 | PKA-R2B holoenzyme dissociation; R2B truncated from residue 108, S112A mutant; 0% DMSO only, 100% 113 µM cGMP | hit rate 0.079% among 340,000 | activation, % at 11.4 µM;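 active means activation above a cutoff set at the mean over all compounds plus 3 SD, cut at about 18% in these data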;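 further: higher means more holoenzyme dissociation and a rise in polarization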
H9c2 protect = cardioprotection against H2O2-induced cell death, primary screen, uHTS, H9c2 cells, ATPLite luminescence. hit rate 0.63% among 360,000. protection from H2O2 cell death, % at 20 µM. AID 588492, 2011. H9c2 cardiomyocytes, H2O2 injury protection, 2 h;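 active means compounds giving at least 50% protection of heart cells from peroxide-induced death in the single-dose screen, raw or plate-pattern-corrected value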
PKA-R1A act = activators of PKA-R1A holoenzyme, primary screen, biochemical, fluorescence polarization, Cy5-IP20, bovine R1A, mouse PKAc | hit rate 0.083% among 340,000 | PKA-R1A dissociation; scaled: DMSO 0%, 113 µM cGMP 100% | cAMP-dependent protein kinase type I-alpha regulatory subunit (Bos taurus) + … | activation, % at 11.4 µM;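 active means percent activation above the mean of all tested compounds plus 3 SD, cut at about 19% in these data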;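 further: higher means more PKAc released from R1A so a rise in polarization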
TbMetRS inhib = T. brucei MetRS inhibitors, primary screen, biochemical, luminescence. purified T. brucei MetRS, ATP depletion, Kinase-Glo luminescence. inhibition, % at 11.9 µM. hit rate 0.4% among 360,000. AID 624268, 2012;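 active means inhibition above a per-plate cutoff of the control wells' mean inhibition plus 3 SD, cut at about 5.5% in these data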
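System: purified T. brucei MetRS enzyme / Detection: Kinase-Glo luciferase luminescence reporting remaining unconsumed ATP / Medium: HEPES buffer with MgCl2, KCl, DTT, spermine, BSA, pyrophosphatase / Replication: singlicate, one well per compound / Evaluation: percent inhibition relative to median high and low control wells / Schedule: 2 h aminoacylation at 25 °C after 15 min preincubation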
Rin1-Abl PPI inh = inhibitors of Rin1-Abl protein binding, primary screen, biochemical, TR-FRET | inhibition, % at 7.35 µM | Tyrosine-protein kinase ABL1 (Homo sapiens) + Ras and Rab interactor 1 (Homo sapiens), … | hit rate 0.4% among 360,000; in the data active means inhibition above about 5%, passing the limit was not always enough
R1A FP artifact = FP signal interference without PKA proteins, confirmation, artefact control for PKA-R1A activator project, biochemical, fluorescence polarization, triplicate | shares compounds with PKA-R1A act | Cy5-IP20 peptide alone, fluorescence polarization artifact counterscreen | activation, % at 11.4 µM | hit rate 7% among 280;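 active means mean activation over triplicate runs exceeds the adjusted cutoff derived for the parent primary screen, cut at about 19% in these data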;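 further: no PKA protein present so any polarization rise reflects compound interference; higher means stronger polarization artifact and likely false positive in parent screen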
PKA-R1A confirm = activators of PKA-R1A holoenzyme, confirmation, biochemical, fluorescence polarization, Cy5-IP20, triplicate; shares compounds with PKA-R1A act; AID 504800, 2011; PKA-R1A holoenzyme dissociation; activation, % at 11.4 µM; hit rate 9% among 280;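 active means mean activation over replicate wells exceeds the adjusted hit threshold taken from the earlier primary screen, cut at about 20% in these data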
Target sequence (P00514 whole entry, looked up): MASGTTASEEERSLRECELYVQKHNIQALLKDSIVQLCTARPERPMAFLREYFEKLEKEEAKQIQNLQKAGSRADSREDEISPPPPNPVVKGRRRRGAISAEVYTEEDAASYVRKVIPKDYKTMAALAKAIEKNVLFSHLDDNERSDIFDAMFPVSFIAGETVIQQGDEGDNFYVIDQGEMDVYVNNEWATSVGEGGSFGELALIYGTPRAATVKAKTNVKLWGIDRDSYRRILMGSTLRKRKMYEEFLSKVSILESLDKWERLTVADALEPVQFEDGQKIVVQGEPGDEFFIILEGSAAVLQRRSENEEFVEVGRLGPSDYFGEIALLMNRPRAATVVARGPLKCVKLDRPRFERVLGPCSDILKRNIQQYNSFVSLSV
Rin1 Abl conf = Rin1-Abl binding inhibitor retest, confirmation, biochemical, TR-FRET; inhibition, % at 7.35 µM; AID 602124, 2011; hit rate 49% among 1,300; shares compounds with Rin1-Abl PPI inh; purified proteins
GFP quench = GFP fluorescence inhibitors and quenchers, artefact control for Rin1-Abl interaction inhibitor project, biochemical; shares compounds with Rin1-Abl PPI inh; inhibitors/quenchers counterscreen; inhibition, % at 6.75 µM; hit rate 8.5% among 1,300; AID 602125, 2011;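 further: ABL1-eGFP fusion protein alone without its partner RIN1-SBP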
GFP quench dose = GFP fluorescence inhibitors and quenchers, dose response, artefact control for Rin1-Abl interaction inhibitor project, biochemical; shares compounds with Rin1-Abl PPI inh; GFP fluorescence interference/quenching counterscreen; IC50, µM; AID 602182, 2012; 230 tested, under 10 active; call rule not given here;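 further: ABL1-eGFP fusion protein alone without its RIN1 binding partner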
Tb MetRS conf = T. brucei MetRS inhibitors, confirmation, biochemical, luminescence; AID 624412, 2012; T. brucei MetRS enzyme, luminescence (ATP depletion); hit rate 93% among 1,400; inhibition, % at 11.9 µM; shares compounds with TbMetRS inhib; in the data active means inhibition above about 7%
Jurkat tox = Jurkat T cell cytotoxicity, cytotoxicity control for T. brucei MetRS inhibitor project, luminescence, high throughput; shares compounds with TbMetRS inhib; Jurkat cells viability, ATP luminescence; inhibition, % at 8.3 µM; hit rate 12% among 1,400; AID 624413, 2012; in the data active means inhibition above about 15%
TbMetRS FP orth = T. brucei MetRS inhibitors, orthogonal assay for T. brucei MetRS inhibitor project, biochemical, fluorescence polarization; shares compounds with TbMetRS inhib; purified T. brucei MetRS; inhibition, % at 11.9 µM; hit rate 44% among 1,400; AID 651607, 2012; in the data active means inhibition above about 17%
Hits are given with their value; 0 = inactive; - = no result given. Unless noted, no stated cut-off is given here; in the data, active means inhibition above about 6.5%; inactive means the rest.

SMILES	PKA-R2B act	H9c2 protect	PKA-R1A act	TbMetRS inhib	Rin1-Abl PPI inh	others
O=C(CCCCCNC(=O)N1CCn2c1nc1ccccc12)NCc1ccccc1Cl	0	0	0	0	0
Cc1nc([N+](=O)[O-])c(Sc2nc3ccccc3n2C)n1Cc1ccccc1	0	0	0	0	0
Nc1cc(N)nc(SCc2cc(=O)oc3cc4c(cc23)CCC4)n1	0	0	20.5	0	0	R1A FP artifact=0;PKA-R1A confirm=0
Cc1cccc(C)c1NC(=O)CN(C)C(=O)c1ccc(-n2cncn2)c([N+](=O)[O-])c1	0	0	0	0	0
COc1ccc(-c2noc(CNC(=O)CCCN3C(=O)[C@H]4CC=CC[C@H]4C3=O)n2)cc1	0	0	0	0	0
COc1ccc(C2=Nn3c(nnc3-c3ccco3)SC2)cc1	0	0	0	0	0
CCCN(CCC)CCCNC(=O)c1cc2cc3ccc(OC)cc3nc2o1	0	0	0	0	0
COc1cc(OC)c(-c2c3cc(O)c(=O)cc-3oc3cc(O)c(O)cc23)cc1OC	0	0	0	0	62.3	Rin1 Abl conf=72.6;GFP quench=0;GFP quench dose=0
COc1ccc(-c2cc(C(=O)Nc3cc(OC)c(OC)c(OC)c3)no2)cc1OC	0	0	0	0	0
Cc1ccc(CC(=O)NCCc2ccc(S(N)(=O)=O)cc2)cc1	0	0	18.6	0	0	R1A FP artifact=0;PKA-R1A confirm=0
CCOC(=O)c1ccc(NC(=S)NCCc2ccc(F)cc2)cc1	-	0	-	0	0
CCOC(=O)c1ccc(NC(=O)COc2ccccc2CNCCO)cc1	0	0	0	0	13	Rin1 Abl conf=23;GFP quench=0;GFP quench dose=0
COc1cccc(CNCc2cc(OC)cc(OC)c2)c1	0	0	21.0	0	0	R1A FP artifact=0;PKA-R1A confirm=0
O=C(NCC(=O)N(c1ccc(F)cc1)C(C(=O)NC1CCCCC1)c1ccncc1)c1ccco1 (stereo unspecified)	0	0	0	0	0
Nc1ccc(S(=O)(=O)Nc2nc3ccccc3o2)cc1	0	0	0	0	0
Cc1ccc(N=Nc2c(=O)[nH]n3c(C)cc(C)nc23)cc1	0	0	22.7	0	0	R1A FP artifact=0;PKA-R1A confirm=0
COc1ccc(/C=C2/NC(=O)CNC2=O)cc1	0	0	0	0	0
CC(=O)Nc1nc(C)c(-c2csc(Nc3cccc([N+](=O)[O-])c3)n2)s1	0	0	0	0	0
COc1ccc(CNC(=O)CNC(=O)c2c(C)nn(C)c2Cl)cc1	0	0	19.3	0	0	R1A FP artifact=0;PKA-R1A confirm=0
COc1cccc(C(=O)N2CCN(Cc3ccc(OC)cc3OC)CC2)c1	0	0	0	0	0
CC(=O)Oc1ccc(C(=O)Nc2cccc(C(=O)c3ccc(C)c(C)c3)c2)cc1	0	0	0	0	0
Cc1c(-c2ccccc2)[n+](=O)c(-c2ccc(Cl)cc2)c(C)n1[O-]	0	0	18.8	0	0	R1A FP artifact=0;PKA-R1A confirm=0
CCOC(=O)N/N=C/c1ccc(N(CC)CC)cc1O	0	0	23.5	0	0	R1A FP artifact=0;PKA-R1A confirm=0
COc1ccc(NC(=O)c2c(C(F)(F)F)nn(C)c2Cl)cc1	-	0	-	0	0
NC(=O)C1CCN(CC(=O)Nc2ccccc2Sc2ccccc2)CC1	0	0	0	0	7.3	Rin1 Abl conf=11.2;GFP quench=0
SMILES	PKA-R2B act	H9c2 protect	PKA-R1A act	TbMetRS inhib	Rin1-Abl PPI inh	others
O=c1[nH]nc(Cc2ccc3ccccc3n2)c2ccccc12	0	0	0	0	0
CCOCCCN(C(=O)c1snc(C(N)=O)c1N)C(C(=O)NC1CCCC1)c1ccc(OC)cc1 (stereo unspecified)	0	0	0	0	0
CC(NC(=O)NCCCn1ccnc1)(C(F)(F)F)C(F)(F)F	0	0	20.9	0	0	R1A FP artifact=0;PKA-R1A confirm=0
Cc1ccc(NC(=O)c2ccc(-n3cccn3)c([N+](=O)[O-])c2)cc1C	0	0	0	0	0
COc1ccc(CC(=O)Nc2ccc(S(=O)(=O)N3CCCCC3)cc2)cc1OC	0	0	0	0	10.4	Rin1 Abl conf=6.7;GFP quench=0
CC1=NN(c2ccccc2)C(c2ccco2)C1 (stereo unspecified)	0	0	19.7	0	0	R1A FP artifact=0;PKA-R1A confirm=0
COc1ccc(Cn2ccnc2)cc1Br	0	0	20.4	0	0	R1A FP artifact=0;PKA-R1A confirm=0
CCC(CO)n1cnnc1-c1ccncc1 (stereo unspecified)	0	0	20.3	0	0	R1A FP artifact=0;PKA-R1A confirm=0
COc1ccc2c(CC(=O)OCC(=O)Nc3ccc(S(N)(=O)=O)cc3)coc2c1	0	0	0	0	0
c1ccc(Cn2ncc3c(Nc4ccccc4)ncnc32)cc1	0	0	0	0	0
Cc1ccc(-c2ccc(=O)n(CCC(=O)NCc3ccccn3)n2)cc1	0	0	18.6	0	0	R1A FP artifact=0;PKA-R1A confirm=0
